Inconclusive results are not listed. The source made the active and inactive calls.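 Rule for the calls, unless noted: active = RAM network inhibition above 8.4% in each of two replicates, 3 SD over the compound average; inconclusive = above 8.4% inhibition in only one replicate; inactive = 8.4% inhibition or less in each replicate.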
How the values were obtained:
[1] = OD615 S. cerevisiae growth inhibition, permissive medium, pilot counter-assay, permissive growth control for S. cerevisiae lifespan shortening project (AID 705;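 active = growth inhibition above 25% in both replicates, a cutoff set 3 SD above the mean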); conditions: OD615, 24 h, at 10 µM, active compounds read high
Outline: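 Test system: Saccharomyces cerevisiae strain carrying genetically modified DeaD replicative-lifespan system; buffer or medium: SC raffinose/galactose permissive medium; dosing: one dose 10 µM, DMSO 0.25% final; times: 24 h exposure, 30 °C; measured by: OD at 615 nm; read-out basis: growth inhibition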

[2] = Restrictive medium S. cerevisiae growth inhibition, OD615, pilot screen of yeast lifespan reduction project, restrictive growth control (AID 706;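 active = growth inhibition above a set limit, 3 SD over mean compound inhibition, in both replicates, cut at about 43% in these data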;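 note: modified DeaD lifespan yeast strain shifted to restrictive glucose medium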); conditions: OD615, 48 h, at 10 µM, active compounds read high
Outline: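 material = engineered S. cerevisiae DeaD strain | buffer or medium = glucose-based CSMM-D restrictive medium | dosing = one concentration, 10 µM final, 0.25% DMSO | schedule = 4 h pre-growth plus 48 h compound exposure, 30 °C | detection = OD615 absorbance reading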

[3] = viability gain of MRP-1-high H69AR cells under doxorubicin, pilot screen, MRP-1 activator project, CellTiter-Glo, duplicate (AID 807;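 active = viability increase at or above a cutoff of the median across tested compounds plus 3 SD, cut at about 8.5% in these data, passing the limit was not always enough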;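 note: compound pretreatment 18-22 h then 72 h combined with doxorubicin; 0% = doxorubicin alone and 100% = vehicle without doxorubicin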); conditions: H69AR viability with doxorubicin, CellTiter-Glo luminescence; at 10 µM; active compounds read high
[4] = growth suppression of beta-catenin knockout HCT116, pilot screen, human colon tumor cells (AID 823;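 active = cell viability at or below a set limit in both duplicate runs, the limit being the all-compound median minus 4 SD, cut at about 23% in these data, passing the limit was not always enough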;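 note: 0% = wells killed by 20 µM Hyamine and 100% = untreated DMSO cell wells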); conditions: CellTiter-Glo, 60 h, at 10 µM, active compounds read low
[5] = growth suppression of PTEN-deleted HCT116, pilot screen, cell-based, HCT116 clonal line, CellTiter-Glo (AID 824;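 active = viability at or below 27.92% in each of two runs, the all-compound median minus 4 SD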;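 note: 0% = 20 µM Hyamine control and 100% = vehicle cell control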); conditions: 60 h, at 10 µM, active compounds read low
[6] = inhibitors of the yeast RAM network, pilot screen, dse1pr::URA3 reporter, 5-FOA selection (AID 869;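 active = inhibition over a set limit, the all-compound mean plus 3 SD, in both replicate runs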;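 note: 0% = DMSO wells with no growth and 100% = 10 µM 1-NA-PP1 with full growth; RAM network block rescues cells from 5-FOA so hits raise OD615 growth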); conditions: S. cerevisiae dse1pr::URA3 5-FOA growth, OD615, 2 d; at 10 µM; active compounds read high; strain carries analog-sensitive mutant Cbk1 kinase
[7] = RAM signaling pathway blockade in yeast – S. cerevisiae, Pdr1DBD-CYC8 efflux-inhibited sensitized strain, primary screen (AID 1298);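 note: 0% = DMSO untreated cells without growth and 100% = 10 µM 1-NA-PP1 full growth; higher means more yeast growth rescued from 5-FOA killing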; conditions: S. cerevisiae cbk1-as DSE1-URA3 strain, 5-FOA growth OD615, 2 d; at 50 µM; active compounds read high

CC(C)(C)SCCNS(=O)(=O)c1ccc(F)cc1
inactive: growth inhibition [1] -4.57% | growth inhibition [2] 3.38% | viability increase [3] 0.35% | viability [4] 94.2% | viability [5] 89.5% | inhibition [6] 0.725% | RAM network inhibition [7] 0.56%

O=C(CCC1CCCC1)c1c(O)c2ccccc2oc1=O
inactive: growth inhibition [1] 0.51% | growth inhibition [2] 13.6% | viability increase [3] -2.11% | viability [4] 69.4% | viability [5] 67.7% | inhibition [6] 0.63% | RAM network inhibition [7] -1.56%

Cc1cc(Nc2ccc(Br)cc2)n2nc(C)nc2n1
inactive: growth inhibition [1] -14% | growth inhibition [2] -2.33% | viability increase [3] -2.63% | viability [4] 96.2% | viability [5] 88.3% | inhibition [6] 2.85% | RAM network inhibition [7] 4.46%

O=C(Nc1ccc2oc(-c3ccccc3)nc2c1)c1ccncc1
inactive: growth inhibition [1] -2.31% | growth inhibition [2] -10.5% | viability increase [3] 2.36% | viability [4] 79.7% | viability [5] 77.9% | inhibition [6] 0.165% | RAM network inhibition [7] 1.62%

CC1(C)Cc2c(c(N3CCOCC3)nc3sc(C(=O)N4CCCCC4)c(N)c23)CO1
inactive: growth inhibition [1] 2.35% | growth inhibition [2] 29.3% | viability increase [3] -4.48% | viability [4] 100% | viability [5] 96.6% | inhibition [6] 2.62% | RAM network inhibition [7] 3.43%

Cc1ccc(-n2ncc3c(NCc4ccco4)ncnc32)c(C)c1
inactive: growth inhibition [1] -3.74% | growth inhibition [2] -9.7% | viability increase [3] -4.75% | viability [4] 97.3% | viability [5] 90.4% | inhibition [6] -0.12% | RAM network inhibition [7] -0.57%

Cc1noc(C(=O)N2CCN(c3ccc(F)cc3)CC2)c1Cl
inactive: growth inhibition [1] -12.6% | growth inhibition [2] -16.4% | viability increase [3] 1.26% | viability [4] 105% | viability [5] 101% | inhibition [6] 2.11% | RAM network inhibition [7] 9.11%

Cc1cc(C)cc(N(CC(=O)N2CCN(c3ccccc3)CC2)S(=O)(=O)c2c(C)noc2C)c1
inactive: growth inhibition [1] -14.4% | growth inhibition [2] -10.2% | viability increase [3] -3.46% | viability [4] 62.6% | viability [5] 67.5% | inhibition [6] 0.57% | RAM network inhibition [7] 6.09%

O=C(CCc1nc2ccccc2[nH]1)NCc1ccc2c(c1)OCO2
inactive: growth inhibition [1] -8.32% | growth inhibition [2] -4.06% | viability increase [3] -2.13% | viability [4] 97.8% | viability [5] 91.7% | inhibition [6] 2.1% | RAM network inhibition [7] 1.84%

CC(Sc1ccc2nnc(-c3ccc(F)cc3)n2n1)C(=O)O (configuration not stated)
inactive: growth inhibition [1] 8.21% | viability increase [3] -1.09% | viability [4] 100% | viability [5] 94.2% | inhibition [6] 1.28% | RAM network inhibition [7] 1.27%
active: growth inhibition [2] 52.5%

OCCCc1nc2n(n1)C(c1cccs1)C=C(c1ccccc1)N2 (configuration not stated)
inactive: growth inhibition [1] -17.7% | growth inhibition [2] -5.79% | viability increase [3] -4.73% | viability [4] 83.6% | viability [5] 84.7% | inhibition [6] 3.25% | RAM network inhibition [7] 3.92%

O=C1c2ccccc2C(O)N1CCN1CCOCC1 (configuration not stated)
inactive: growth inhibition [1] -0.105% | growth inhibition [2] -6.41% | viability increase [3] -1.24% | viability [4] 94.5% | viability [5] 101% | inhibition [6] 2.64% | RAM network inhibition [7] 1.95%

Cn1c(=O)oc2cc(S(=O)(=O)Nc3ccc(Cl)cc3F)ccc21
inactive: growth inhibition [1] -9.48% | growth inhibition [2] -19.3% | viability increase [3] 2.12% | viability [4] 105% | viability [5] 92.7% | inhibition [6] 0.53% | RAM network inhibition [7] 9.07%

N=c1oc2ccccc2cc1-c1nc2ccccc2c(=O)[nH]1
inactive: growth inhibition [1] 2.5% | growth inhibition [2] 1.96% | viability increase [3] 2.52% | viability [4] 94.3% | viability [5] 96.3% | inhibition [6] 2% | RAM network inhibition [7] 4.24%

CCOc1cc(CN2CCSCC2)ccc1O
inactive: growth inhibition [1] -8.12% | growth inhibition [2] -9.94% | viability increase [3] 0.51% | viability [4] 97% | viability [5] 101% | inhibition [6] 0.825% | RAM network inhibition [7] 4.67%

COc1ccc(NC(=O)Nc2ccc3nccnc3c2)cc1
inactive: growth inhibition [1] -13.5% | growth inhibition [2] -17.2% | viability increase [3] -4.49% | viability [4] 67.5% | viability [5] 68.7% | inhibition [6] 1.81% | RAM network inhibition [7] 3.72%

CCOCCCNC(=O)CCCn1nc(C)n2c(cc3sccc32)c1=O
inactive: growth inhibition [1] -4.89% | growth inhibition [2] 5.71% | viability increase [3] 0.66% | viability [4] 108% | viability [5] 98% | inhibition [6] 0.895% | RAM network inhibition [7] 4.4%

CC1(C)CC(=O)C=C(NCCN2CCN(C(=O)Nc3ccc(Cl)c(Cl)c3)CC2)C1
inactive: growth inhibition [1] 13.1% | growth inhibition [2] 8.88% | viability increase [3] -3.81% | viability [4] 94.8% | viability [5] 90.1% | inhibition [6] -0.235% | RAM network inhibition [7] 3.08%

CCc1nc(N(CC)CC)c2oc3ccccc3c2n1
inactive: growth inhibition [1] -2.86% | growth inhibition [2] -35.2% | viability increase [3] -4.87% | viability [4] 75.5% | viability [5] 71% | inhibition [6] -0.16% | RAM network inhibition [7] 1.04%

COCCNC(=O)COc1ccccc1Cl
inactive: growth inhibition [1] -8.43% | growth inhibition [2] 0.04% | viability increase [3] -1.02% | viability [4] 95.4% | viability [5] 93.8% | inhibition [6] 0.815% | RAM network inhibition [7] 1.81%

O=C(Cn1cc2c(n1)CCCCC2)NCCN1CCOCC1
inactive: growth inhibition [1] 7.15% | growth inhibition [2] 10.1% | viability increase [3] -0.25% | viability [4] 107% | viability [5] 97.3% | inhibition [6] 2% | RAM network inhibition [7] 2.18%

O=C(NCc1ccccc1)c1ccc(/C=N/O)nc1
inactive: growth inhibition [1] -17.6% | growth inhibition [2] -5.67% | viability increase [3] -0.06% | viability [4] 98.2% | viability [5] 106% | inhibition [6] 2.25% | RAM network inhibition [7] 6.66%

Cc1cc(C)cc(N(CC(=O)N2CCc3ccccc32)S(=O)(=O)c2c(C)noc2C)c1
inactive: growth inhibition [1] -11.2% | growth inhibition [2] -5.73% | viability increase [3] -4.52% | viability [4] 90.4% | viability [5] 89.9% | inhibition [6] 2.83% | RAM network inhibition [7] 0.55%

COc1ccc2cc(CCNC(=O)c3c(-c4ccccc4Cl)noc3C)c(=O)[nH]c2c1
inactive: growth inhibition [1] -14.1% | growth inhibition [2] -21.1% | viability increase [3] -3.23% | viability [4] 103% | viability [5] 92.7% | inhibition [6] 1.02% | RAM network inhibition [7] 4.72%

CC1(C)Oc2ccc3ccc(=O)oc3c2-c2cnoc21
inactive: growth inhibition [1] 0.81% | growth inhibition [2] 5.33% | viability increase [3] -0.4% | viability [4] 104% | viability [5] 96.3% | inhibition [6] 1.08% | RAM network inhibition [7] 4.79%

COc1ccccc1NC(=O)Nc1ccnn1C1CCCCC1
inactive: growth inhibition [1] -7.38% | growth inhibition [2] -10.3% | viability increase [3] -0.89% | viability [4] 92.2% | viability [5] 94.1% | inhibition [6] 2.41% | RAM network inhibition [7] 0.5%

CCCc1ccc(-c2ccc(C(=O)O)cc2)nc1
inactive: growth inhibition [1] 8.77% | growth inhibition [2] 5.22% | viability increase [3] -3.24% | viability [4] 101% | viability [5] 95.9% | inhibition [6] -0.425% | RAM network inhibition [7] -2.78%

CCOC(=O)CCc1c(C)n(CC)c2ncnn2c1=O
inactive: growth inhibition [1] -3.41% | growth inhibition [2] -0.57% | viability increase [3] -0.77% | viability [4] 102% | viability [5] 101% | inhibition [6] 0.735% | RAM network inhibition [7] 0.04%

CC1(C)CC(=O)C2=C(C1)Nc1ccccc1NC2c1nc2ccccc2[nH]1 (configuration not stated)
inactive: growth inhibition [1] -10.1% | growth inhibition [2] 1.04% | viability increase [3] -3.97% | viability [4] 100% | viability [5] 95.7% | inhibition [6] 1.65% | RAM network inhibition [7] 1.45%

O=C(NCCCN1CCCC1)c1ccc(CS(=O)(=O)c2ccc(Br)cc2)o1
inactive: growth inhibition [1] -5.7% | growth inhibition [2] -13.3% | viability increase [3] -0.99% | viability [4] 90.6% | viability [5] 96.5% | inhibition [6] 1.63% | RAM network inhibition [7] 2.23%

O=C(c1csc2c1CCCC2)n1cccn1
inactive: growth inhibition [1] 13.2% | growth inhibition [2] 15.7% | viability increase [3] -0.86% | viability [4] 98.7% | viability [5] 106% | inhibition [6] 1.69% | RAM network inhibition [7] -0.11%

Fc1ccccc1COc1ccc(/C=N/n2cnnc2)cc1
inactive: growth inhibition [1] 3.41% | growth inhibition [2] 23.7% | viability increase [3] -1.78% | viability [4] 102% | viability [5] 95.4% | inhibition [6] 2.11% | RAM network inhibition [7] 2.09%

CCN(CC)C(=O)Nc1cnc2ccccc2c1
inactive: growth inhibition [1] -17.2% | growth inhibition [2] -8.12% | viability increase [3] -2.72% | viability [4] 93.5% | viability [5] 96.4% | inhibition [6] 0.115% | RAM network inhibition [7] 5.38%

COc1ccccc1NC(=O)CSc1nc2ncccc2[nH]1
inactive: growth inhibition [1] -4.5% | growth inhibition [2] 17.8% | viability increase [3] -1.01% | viability [4] 101% | viability [5] 98.2% | inhibition [6] 0.975% | RAM network inhibition [7] 3.83%

CCN(CC)CCN=C1CCCc2ccccc2N1
inactive: growth inhibition [1] -1.96% | growth inhibition [2] 5.53% | viability increase [3] -2.11% | viability [4] 86.9% | viability [5] 87% | inhibition [6] 2.3% | RAM network inhibition [7] 0.67%

O=C(CC(c1ccccc1)c1ccccc1)Nc1ncn[nH]1
inactive: growth inhibition [1] -5.6% | growth inhibition [2] 9.86% | viability increase [3] 4.51% | viability [4] 100% | viability [5] 90.1% | inhibition [6] -0.035% | RAM network inhibition [7] 3.78%
